Measured values from the EternaBench riboswitch data.

System: MS2 coat protein
Experiment: apparent Kd, MS2 coat protein; higher = weaker binding; RNA-MaP array; FMN 200 µM where present
Procedure, shortened: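 Green signal from SNAP-549-labelled MS2 coat protein was normalised to red-channel RNA signal and to the median Fmax of control clusters. The protein was titrated from 0.7 or 1.5 nM, doubling to 3 µM, without and then with constant ligand, over designs transcribed by stalled E. coli RNA polymerase on Illumina sequencing-chip clusters, in 100 mM Tris-HCl pH 7.5, 80 mM KCl, 4 mM MgCl2, BSA, DTT, yeast tRNA and Tween-20. The apparent Kd is the median of filtered per-cluster binding-curve fits.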

[1] = designed as: OFF switch for flavin mononucleotide, no ligand
[2] = ligand present: flavin mononucleotide, designed as: OFF switch for flavin mononucleotide
[3] = designed as: ON switch for flavin mononucleotide, no ligand
[4] = ligand present: flavin mononucleotide, designed as: ON switch for flavin mononucleotide

Sequence | apparent Kd [1] [nM] | apparent Kd [2] [nM] | apparent Kd [3] [nM] | apparent Kd [4] [nM]
CGAUGUUAUGCAGGAUAUCUCUCUUGUUUGAGGAGAGAAGGGCAUAGGGAGACAUACGCCUUAUUACAUGAGGAUCACCCAUGU | 8.83 | 8 |  | 
AUCAGCUCGUCAGGAUAUACGUCACGGCGUCAGCAGUGUGGUAAGAUCACAUGAGGAUCACCCAUGUAGAAGGGACGAGCUGAU | 19.5 | 226 |  | 
UGGAUCAUGGGAGGAUAUCCUCAAGAGACAUGAGGAUCACCCAUGUAUUAUAAGCCGAAAGGCAUGGAGAAGGCCCAUGAUCCU |  |  | 50.3 | 19
UGUCGGAGCAGAGGAUAUACAUGAGGAUCACCCAUGUAAUAAAGUGAAGCCUGGACACAGGCAAUGUAGAAGGCUGCUCCGACA | 12.7 | 87.9 |  | 
GAGCGAAAGCUCAAUGUCGAUAGCAGAAGGACGUGAAAACAUGAAAACACAUGAGGAUCACCCAUGUAGGAUAUGCUAUCGACU | 11.2 | 27.6 |  | 
GGAUGAGCAAUAGGAUAUGCUGGGAUUGAAUGGGUAGAAGGAUUUCUAGUGGGAAAGACAUGAGGAUCACCCAUGUCGCGGACC |  |  | 25.2 | 26.6
UUUGUCAUCGAGAAGGCCUCAACAUGAGGAUCACCCAUGUUGUAAUAUGGGAGGAUAUCGAUGAUACAGCUACGUUUCGUAGGG |  |  | 18.1 | 5.6
CUAAUGUGAGGAUAUGGUGUUGAUCGCAGGAAGGAGAUGCUCCAGAAGGCACAUGAGGAUCACCCAUGUAGUGA | 70.5 | 36.7 |  | 
ACAAUACAUGAGGAUCACCCAUGUUAGGAUAUACGCAUGCAUGCAUGCAUGCAUGCAAGUAGAAGGAACCAUGC | 28.6 | 26.8 |  | 
GGUGCAUGUGAGAAGGCGAUCAUGAAACAUGAUCGAGGAUAUCAUGUAAACAUGAGGAUCACCCAUGUAUGGGAAAAGUGCACC |  |  | 97.9 | 10.1
AGGCUAUUAGGAUAUACAUGAGGAUCACCCAUGUCGAUCUACAGGCUACGGCACGGCAGUAGAAGGAAUGGCCG | 15.7 | 16.7 |  | 
GUAGAGUAGUGAGGAUAUACGAGAACGAUAGUUCGGCGAUCCAUUAAUACAUGAGGAUCACCCAUGUAGAAGGCACUUCUCUAC | 7.11 | 90.4 |  | 
GCUAGUAUUGCAGGAUAUUGAGAAUAAUUAUUACAAGAAGGGCAUAACAUGAGGAUCACCCAUGUUUUCCUUAAUGAUACUAGC | 5.33 | 5.59 |  | 
CCUCCUGGUCAGGAUAUCGGACGUUUUAUUCGACGAGAAGGGACCACAUGAGGAUCACCCAUGUGAUGAAGAAC | 42.4 | 182 |  | 
AAUGCACAUGAGGAUCACCCAUGUAAGACAAAGACAGGAUAUGGGCCGCAUGGCUCUGGCCCAGAAGGGUCAGUCG |  |  | 25 | 18.6
GCCAUCGCAUGAGGAUAUGCUCCGGUUUCCGGAGCAGAAGGCGUGUCAUAAGACAUGAGGAUCACCCAUGUAGUUAAGAUGGCA |  |  | 246 | 10.6
GGGCCGGUGGAGAAGGAGCUUGCAAAACGCAUGCUAGGAUAUCCACAUGAGGAUCACCCAUGUGGGAAUAUCUGGUUUUCACAG | 4.09 | 4.79 |  | 
UUGGACGUCGUAGGAUAUGUAGGAUAUCCCUACAUGAGGAUCACCCAUGUUGACAUGGAAGAAGGACAGAAGGACGAUGUCCAU |  |  | 105 | 11.8
AAACACGGACAUGAGGAUCACCCAUGUGGCGAAAGCCUUGGAAGAAGGCCGAUAGCAAAGCUAUCGGAGGAUAUUCAUACCGUG |  |  | 17.2 | 5.78
GCGGAGUGAGGAUAUCCAAUUUAACGUACCAAUUAGGUACGGGAGAAGGCACAUGAGGAUCACCCAUGUACCGC | 72.4 | 53.5 |  | 
CACGUCAGGAAACGGAGCGGCCAACAUGAGGAUCACCCAUGUGAGGAUAUGCCUACUAAAAGUAGGCAGAAGGCGCAAUUGGCA | 29.1 | 39.9 |  | 
AAAGCGGGAUAGAAGGUCUGCUUGGUGUAUUACAUGAGGAUCACCCAUGUAGAAGGAUAUAUCUCAUUCUUGGGCUCACCCAAA | 208 | 367 |  | 
GGUGGACAUGAGGAUCACCCAUGUGAGGAUAUCGGCUGGCUAGUGGCGGAUGGCUUCUCGAGAAGGCGCAUAGU | 76.9 | 66 |  | 
UUUCUACAUGAGGAUCACCCAUGUCAACAAAGUCGAGGAUAUGGGCAUAUUAUCUUAUUUCCAGAAGGCGAUUUCU |  |  | 145 | 29.5
AAUUCACAUGAGGAUCACCCAUGUGAGGAUAUGGAUUCGCUGGCCGUAGCCAGUGGAUCCAGAAGGCGCAUGAU | 29.2 | 35.6 |  | 
AUCAGCUCGUCAGGAUAUACGUCACUGCGUCAGCAGAGUGGUAAGAUCACAUGAGGAUCACCCAUGUAGAAGGGACGAGCUGAU | 39.5 | 421 |  | 
UUUCCCUGUGUGAGGAUAUACUUGUUUGGGUUUUUGUAGAAGGCACAUGAGGAUCACCCAUGUACUCUGUCCUG | 25.3 | 30.6 |  | 
CCUGUGUGAGGAUAUGGUGUUGGCAAAAAGGAAUAGCUCCUCCAGAAGGCACAUGAGGAUCACCCAUGUCGUGG | 15.2 | 36 |  | 

Sequence | apparent Kd [1] [nM] | apparent Kd [2] [nM] | apparent Kd [3] [nM] | apparent Kd [4] [nM]
CUUGUGUGAGGAUAUGACAAUGGUAUCUUCGGAUACCAUUGUCAGAAGGUACAUGAGGAUCACCCAUGUAGAUC | 91 | 140 |  | 
AGUGGUUACACAGGAUAUCCUCGUUAUUAACUAGGAGAAGGGUGGACACCACACAUGAGGAUCACCCAUGUACCACGAUAAAGA |  |  | 209 | 42.4
UUGAAGAUAGGAUAUACGAGGAGAGGAGAGAGAAGGUGAGGACAUGAGGAUCACCCAUGUAGAAGGAUCAGGAA | 81.5 | 62.5 |  | 
AAAUUUAACGAAGGAUAUGGAUACAUGAGGAUCACCCAUGUAUAUUUUGUGAUCUUGUAAAAGUACCAGAAGGUCGUAUACAUA | 85.7 | 208 |  | 
UUGCUCAAAUGGGCAGGGACCUCACAUGAGGAUCACCCAUGUCAGGAUAUCCUAGUUUGGACGUAGGAGAAGGGACAGAGUAUC | 227 | 171 |  | 
CCUGCACAUGAGGAUCACCCAUGUCAGGAUAUCUCGCCGUGUGGAGCAACACGGUAUAAGAGAAGGGACACGGG | 28.7 | 25.7 |  | 
UACAAUCUAUCUGAGGAUAUCAUGCAUUACACAUGAGGAUCACCCAUGUGCAGGAAAACUGCAUAUGAGAAGGCAGAUAGAUUGU |  |  | 561 | 23.8
UUAAAUCAUGUAGGAUAUGCAUGGCGAAGCUACGCAGAAGGACAUGAGGAUCACCCAUGUUCUGGCUACCGAGUUCGGUGGCAA | 20.7 | 83.2 |  | 
AACUCGUCAGGAUAUGCGCGCAGUUACUACGCUUCGCAAUUGCAGAAGGGACAUGAGGAUCACCCAUGUAGAUC | 34.6 | 57.3 |  | 
UGGUACUAGGGAGGAUAUGGGAAGAUACAUGAGGAUCACCCAUGUUUAAGAAUGCCGAGAGGCAACUAGAAGGCCCUAAUACCU |  |  | 400 | 19.1
GAAAGGUCAGGAUAUACGUUAUGCUAGUGCUCGUACUAUAAGUAGAAGGGACAUGAGGAUCACCCAUGUGAUAA | 54.8 | 79.4 |  | 
AAAAGUUGAGGAUAUACAAAAUGAUUGCGAAAUCAAUUAAAACAUGAGGAUCACCCAUGUAGAAGGCGAUAAAA | 31.1 | 25.9 |  | 
AUUGAUGUUGAGGAUAUGCUUUUAUUUAUUAUAGCAGAAGGCGAUACAUGAGGAUCACCCAUGUUCAUGGCUUU | 11.8 | 14.9 |  | 
GCCUCAUAGUAGAAGGGACUUAGACAGUAAAGCAAAUAGAGGAAUUAACAUGAGGAUCACCCAUGUCAGGAUAUACUAAGAGGC | 11.3 | 12.1 |  | 
AGCUGACAAGGAUAUACUCGGGAUGCUAGUCGCGCAGAAGCACAUGAGGAUCACCCAUGUAGAAGGUGUCAGAA | 158 | 83.2 |  | 
GUUGGGUGUCAUGUCGCACAUGAGGAUCACCCAUGUAGGAGGUAGGAUAUCCACGAGAAACGAGAGGAGAAGGGCCAUUAGCGU | 19.2 | 23 |  | 
AAUAACAGAGGAUAUACUGUUUUAUGUAUUUAUUAUUUUGAACAUGAGGAUCACCCAUGUAGAAGGCUGAUUGA | 35.6 | 31.6 |  | 
UAGUAUAAGGGCAUUAAACAUGAGGAUCACCCAUGUACGUUAGAGGAUAUGCAUUACAGUUGAAAGUAGAAGGUUAGAGAAGGG | 45.6 | 50.1 |  | 
ACAUGCAUAGCGAUAUGAUCGAGAGAUCAUGUCGCUAAAUUUAGAAGGACAUGAGGAUCACCCAUGUAGGAUAUGGGAGCAUGC |  |  | 87.9 | 17.1
AUCAUCUUGUCAGGAUAUGCGUGUCAACGAAAGUAGACAAUCUUGAUAACAUGAGGAUCACCCAUGUAGAAGGGACGAGAUGAU | 21 | 21.9 |  | 
AUAGCAACAUGAGGAUCACCCAUGUAGGAUAUCGCUAUUGUAAUCAUGAAACAUGAUUACAAUAGCGAGAAGGACAUAUGCUAC | 9.33 | 11 |  | 
CGUCGGAGCAGAGGAUAUUACAUGAGGAUCACCCAUGUAUGAACCAAUAGCUGGAAACAGCAAUGUAAGAAGGCUGCUCCGACA | 12.8 | 198 |  | 
AUAAAUAAGCAAGGAUAUUGUUUAAAUAAAUAACAAGAAGGUGCAGUUAAUUUCUCAAAACAUGAGGAUCACCCAUGUAUUUAA |  |  | 42.4 | 21.8
ACUAGAUGCGUGAAAUAACACAUGAGGAUCACCCAUGUGACGCAGGAUAUAACCAGAUCAGAAAGUUAGAAGGGUGAGCACGCA |  |  | 60.8 | 31.8
AUAAUGCGAGGAUAUACAUGAGGAUCACCCAUGUAAUUCAAUCGGAGAGCCACAUUACGUAGAAGGUGCAUUAA | 17 | 23 |  | 
GGGUAGGACAGAGGAUAUACGUGCUAGAGAUACUAGCAAAAUUUCCUCACAUGAGGAUCACCCAUGUAGAAGGCUGUCCUAUCG | 16.9 | 397 |  | 
UGCACCAACGAGAAGGCACAGAUCCAGCUCUUGACAUGAGGAUCACCCAUGUGAGGAUAUCGUAGGUGCGCAUUGGGACAAUCU | 11.9 | 103 |  | 
